{"data": "Experimental data from different studies", "target": "Mitogen-activated protein kinase kinase kinase kinase 3 (MAP4K3, Homo sapiens, UniProt Q8IVH8)", "Residues used in one study (Q8IVH8 1-894)": "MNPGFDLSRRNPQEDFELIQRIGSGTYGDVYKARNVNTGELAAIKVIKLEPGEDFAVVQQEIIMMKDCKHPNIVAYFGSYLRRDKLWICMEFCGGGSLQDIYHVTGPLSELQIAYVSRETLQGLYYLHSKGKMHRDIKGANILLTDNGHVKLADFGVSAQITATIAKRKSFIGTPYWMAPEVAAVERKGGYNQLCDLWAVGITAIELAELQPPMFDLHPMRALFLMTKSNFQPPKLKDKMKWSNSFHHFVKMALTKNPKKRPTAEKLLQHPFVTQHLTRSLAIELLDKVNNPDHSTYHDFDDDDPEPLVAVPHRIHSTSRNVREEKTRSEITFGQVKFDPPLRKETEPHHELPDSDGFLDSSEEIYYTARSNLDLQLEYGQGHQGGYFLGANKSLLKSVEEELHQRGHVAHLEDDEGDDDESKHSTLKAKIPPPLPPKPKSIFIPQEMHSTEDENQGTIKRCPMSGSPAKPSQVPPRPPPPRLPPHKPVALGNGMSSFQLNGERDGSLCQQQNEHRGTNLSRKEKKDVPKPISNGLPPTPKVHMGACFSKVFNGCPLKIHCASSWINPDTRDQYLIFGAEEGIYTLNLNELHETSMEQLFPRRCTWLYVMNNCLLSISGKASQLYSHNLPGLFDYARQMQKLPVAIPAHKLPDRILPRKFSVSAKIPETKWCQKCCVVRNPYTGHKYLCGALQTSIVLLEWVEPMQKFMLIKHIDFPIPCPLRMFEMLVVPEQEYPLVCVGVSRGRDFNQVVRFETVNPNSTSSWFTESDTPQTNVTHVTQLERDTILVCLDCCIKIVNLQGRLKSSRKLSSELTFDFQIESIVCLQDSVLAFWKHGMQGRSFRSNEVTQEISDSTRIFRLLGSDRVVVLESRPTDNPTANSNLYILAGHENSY"}
{"SMILES": "COc1ccc2oc(-c3ccc4nc(N)oc4c3)c/c(=N\\c3ccccc3NC(=O)CCN)c2c1", "test": "binding", "conditions": "1 µM", "quantity": "remaining binding", "value": "113%"}
{"SMILES": "C=CC(=O)N1CCC([C@@H]2CCNc3c(C(N)=O)c(-c4ccc(Oc5ccccc5)cc4)nn32)CC1", "test": "enzyme activity, inhibitor", "conditions": "1 µM", "quantity": "inhibition", "value": "14%"}
{"SMILES": "CCCCC(=O)Nc1ccc(-c2ccc3ncn(CCC)c(=O)c3c2)cn1", "test": "binding, competition with immobilised ligand", "conditions": "0.5 µM", "quantity": "remaining binding", "value": "81%"}
{"SMILES": "C#Cc1cc(-c2cc(Nc3nc(N[C@@H](C)c4ccc(F)cn4)ncc3Cl)n[nH]2)ccc1C=O", "test": "enzyme activity, inhibitor", "conditions": "0.2 µM", "quantity": "inhibition", "value": "45.4%"}
{"SMILES": "Cc1ccc(NC(=O)c2ccnc(C(F)(F)F)c2)cc1-c1cc(OCCO)nc(N2CCOCC2)c1", "test": "binding, competition with immobilised ligand", "conditions": "1 µM", "quantity": "remaining binding", "value": "100%"}
{"SMILES": "C1=C/COCc2cc(ccc2OCCN2CCCC2)Nc2nccc(n2)-c2cccc(c2)COC/1", "test": "cell-free assay", "conditions": "0.1 µM", "quantity": "remaining signal", "value": "80%"}
{"SMILES": "CO[C@@H]1[C@H](N(C)C(=O)c2ccccc2)C[C@H]2O[C@]1(C)n1c3ccccc3c3c4c(c5c6ccccc6n2c5c31)C(=O)NC4", "test": "enzyme activity, inhibitor", "conditions": "1 µM", "quantity": "inhibition", "value": "77%"}
{"SMILES": "C[C@H]1CC[C@H](n2c3cnccc3c3cnc(Nc4ccc5c(n4)CCN(C(=O)CO)C5)nc32)CC1", "test": "binding, competition with immobilised ligand", "conditions": "1 µM", "quantity": "remaining binding", "value": "100%"}
